Results filed as inconclusive are left out.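 Rule for the calls, unless noted: active = growth inhibition above 25% in both replicates, a cutoff set 3 SD above the mean; inconclusive = above 25% in only one replicate; inactive = the rest.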
Assays:
[1] = OD615 S. cerevisiae growth inhibition, permissive medium, pilot counter-assay, permissive growth control for S. cerevisiae lifespan shortening project (AID 705); settings: OD615, 24 h, at 10 µM, active compounds read high
How it was run: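 System: S. cerevisiae with engineered DeaD lifespan system / Measured by: absorbance (optical density) at 615 nm / Read-out: reduction in yeast growth (OD615) / Times: 4 h cell pre-growth, 24 h exposure at 30 °C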

[2] = Restrictive medium S. cerevisiae growth inhibition, OD615, pilot screen of yeast lifespan reduction project, restrictive growth control (AID 706;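 active = growth inhibition above a set limit, 3 SD over mean compound inhibition, in both replicates, cut at about 43% in these data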;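 note: modified DeaD lifespan yeast strain shifted to restrictive glucose medium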); settings: OD615, 48 h, at 10 µM, active compounds read high
How it was run: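 System: Engineered S. cerevisiae DeaD strain | Buffer or medium: Glucose-based CSMM-D restrictive medium | Schedule: 4 h pre-incubation, 48 h exposure at 30 °C | Technique: Optical density at 615 nm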

[3] = viability gain of MRP-1-high H69AR cells under doxorubicin, pilot screen, MRP-1 activator project, CellTiter-Glo, duplicate (AID 807;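 active = viability increase at or above a cutoff of the median across tested compounds plus 3 SD, cut at about 8.5% in these data, passing the limit was not always enough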;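 note: compound pretreatment 18-22 h then 72 h combined with doxorubicin; 0% = doxorubicin alone and 100% = vehicle without doxorubicin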); settings: H69AR viability with doxorubicin, CellTiter-Glo luminescence; at 10 µM; active compounds read high
[4] = growth suppression of beta-catenin knockout HCT116, pilot screen, human colon tumor cells (AID 823;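 active = cell viability at or below a set limit in both duplicate runs, the limit being the all-compound median minus 4 SD, cut at about 23% in these data, passing the limit was not always enough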;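 note: 0% = wells killed by 20 µM Hyamine and 100% = untreated DMSO cell wells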); settings: CellTiter-Glo, 60 h, at 10 µM, active compounds read low
[5] = growth suppression of PTEN-deleted HCT116, pilot screen, cell-based, HCT116 clonal line, CellTiter-Glo (AID 824;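 active = viability at or below 27.92% in each of two runs, the all-compound median minus 4 SD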;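 note: 0% = 20 µM Hyamine control and 100% = vehicle cell control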); settings: 60 h, at 10 µM, active compounds read low
[6] = inhibitors of the yeast RAM network, pilot screen, dse1pr::URA3 reporter, 5-FOA selection (AID 869;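 active = inhibition over a set limit, the all-compound mean plus 3 SD, in both replicate runs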;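 note: 0% = DMSO wells with no growth and 100% = 10 µM 1-NA-PP1 with full growth; RAM network block rescues cells from 5-FOA so hits raise OD615 growth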); settings: S. cerevisiae dse1pr::URA3 5-FOA growth, OD615, 2 d; at 10 µM; active compounds read high; strain carries analog-sensitive mutant Cbk1 kinase
[7] = RAM signaling pathway blockade in yeast – S. cerevisiae, Pdr1DBD-CYC8 efflux-inhibited sensitized strain, primary screen (AID 1298;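 active = RAM network inhibition above 8.4% in each of two replicates, 3 SD over the compound average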;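 note: 0% = DMSO untreated cells without growth and 100% = 10 µM 1-NA-PP1 full growth; higher means more yeast growth rescued from 5-FOA killing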); settings: S. cerevisiae cbk1-as DSE1-URA3 strain, 5-FOA growth OD615, 2 d; at 50 µM; active compounds read high

O=C(Nc1nccs1)c1cc(S(=O)(=O)N2CCCCC2)ccc1Cl
inactive: growth inhibition [1] -6.76% | growth inhibition [2] -16.1% | viability increase [3] 0.46% | viability [4] 99.7% | viability [5] 88.6% | inhibition [6] 1.89% | RAM network inhibition [7] 4.88%

CC1CCN(c2nc(-c3ccccc3)c(C#N)c(=O)[nH]2)CC1
inactive: growth inhibition [1] -10.1% | growth inhibition [2] -13.7% | viability increase [3] -0.55% | viability [4] 101% | viability [5] 92.1% | inhibition [6] 1.46% | RAM network inhibition [7] 2.74%

COc1ccc(OCCOC(=O)Nc2ccccc2)cc1
inactive: growth inhibition [1] -13.2% | growth inhibition [2] -6.21% | viability increase [3] 1.53% | viability [4] 93.4% | viability [5] 94.1% | inhibition [6] 1.64% | RAM network inhibition [7] 5.48%

CCCC(=O)C1=C(O)C(C(=O)OC)C(C)(C)CC1=Nc1ccccc1 (stereo unspecified)
inactive: growth inhibition [1] -12.6% | growth inhibition [2] -6.79% | viability increase [3] -0.91% | viability [4] 91.2% | viability [5] 88.6% | inhibition [6] 0.685% | RAM network inhibition [7] 2.75%

O=C(Cn1cc2c(n1)CCCC2)Nc1ccccc1Br
inactive: growth inhibition [1] -13% | growth inhibition [2] -9.29% | viability increase [3] -2.82% | viability [4] 95.7% | viability [5] 86.7% | inhibition [6] 1.64% | RAM network inhibition [7] 1.15%

COCc1cc(C)nc(N2CCOCC2)c1C#N
inactive: growth inhibition [1] -14.3% | growth inhibition [2] 3.52% | viability increase [3] -0.86% | viability [4] 103% | viability [5] 101% | inhibition [6] 1.35% | RAM network inhibition [7] 5.54%

CCSC1=C(C#N)C(c2ccc(F)cc2)CC(=O)N1 (stereo unspecified)
inactive: growth inhibition [1] 5.18% | growth inhibition [2] -4.98% | viability increase [3] 1% | viability [4] 93.4% | viability [5] 101% | inhibition [6] 0.48% | RAM network inhibition [7] 2.29%

Cc1ccc(NC(=O)Cn2cc3c(n2)CCC(C)C3)cc1 (stereo unspecified)
inactive: growth inhibition [1] -1.07% | growth inhibition [2] 2.22% | viability increase [3] 0.37% | viability [4] 106% | viability [5] 88.6% | inhibition [6] 0.39% | RAM network inhibition [7] 1.64%

COc1ccc(C2C(C(=O)N3CCN(c4ccccc4)CC3)c3ccccc3C(=O)N2C)cc1OC (stereo unspecified)
inactive: growth inhibition [1] -8.36% | growth inhibition [2] -14.2% | viability increase [3] -1.19% | viability [4] 97.1% | viability [5] 99.3% | inhibition [6] 1.28% | RAM network inhibition [7] 0.53%

CCCOC(=O)CC1C(=O)NCCN1Cc1ccccc1C (stereo unspecified)
inactive: growth inhibition [1] -20.8% | growth inhibition [2] -0.97% | viability increase [3] -0.62% | viability [4] 98.8% | viability [5] 94.2% | inhibition [6] 1.71% | RAM network inhibition [7] 7.95%

O=C(O)c1cccc2c1C(=O)N(C1CCCCC1)C2
inactive: growth inhibition [1] -18.8% | growth inhibition [2] -5.79% | viability increase [3] -1.27% | viability [4] 104% | viability [5] 98.3% | inhibition [6] 1.97% | RAM network inhibition [7] 6.19%

CCOc1ccc(S(=O)(=O)Nc2ccccc2C(=O)NCC2CCCO2)cc1 (stereo unspecified)
inactive: growth inhibition [1] -13% | growth inhibition [2] -16.7% | viability increase [3] -0.84% | viability [4] 94.1% | viability [5] 95.5% | inhibition [6] 1.91% | RAM network inhibition [7] 5.77%

CCOC(=O)Cn1c(=O)oc2cc(S(=O)(=O)Nc3ccc(N(CC)CC)cc3C)ccc21
inactive: growth inhibition [1] -11.3% | growth inhibition [2] -8.05% | viability increase [3] 0.16% | viability [4] 85.6% | viability [5] 86.6% | inhibition [6] 1.81% | RAM network inhibition [7] 9.51%

CNC(=O)c1ccc2snnc2c1
inactive: growth inhibition [1] -8.38% | growth inhibition [2] 5.12% | viability increase [3] -1.54% | viability [4] 107% | viability [5] 97.9% | inhibition [6] 0.52% | RAM network inhibition [7] -0.47%

CSc1ccc(Cl)c(C(=O)NCc2ccco2)c1
inactive: growth inhibition [1] -3.93% | growth inhibition [2] 8.44% | viability increase [3] -3.7% | viability [4] 85.8% | viability [5] 81.6% | inhibition [6] 2.33% | RAM network inhibition [7] 5.31%

CC(C)Sc1nnc(Cn2c(=O)sc3ccccc32)n1-c1ccccc1
inactive: growth inhibition [1] 1.75% | growth inhibition [2] -10.2% | viability increase [3] -0.05% | viability [4] 87.1% | viability [5] 86.5% | inhibition [6] -0.63% | RAM network inhibition [7] 5.84%

CC1CC(C)CN(CCCNC(=O)Cc2c(C(=O)O)[nH]c3ccccc23)C1 (stereo unspecified)
inactive: growth inhibition [1] -11.5% | growth inhibition [2] -13.5% | viability increase [3] -0.1% | viability [4] 103% | viability [5] 99.6% | inhibition [6] 0.68% | RAM network inhibition [7] 1.78%

OCCCc1nc2n(n1)C(c1ccccc1)C=C(c1ccccc1)N2 (stereo unspecified)
inactive: growth inhibition [1] -7.07% | growth inhibition [2] 1.69% | viability increase [3] -2.67% | viability [4] 97.1% | viability [5] 89.1% | inhibition [6] 0.59% | RAM network inhibition [7] 0.53%

CCCC(=O)c1cc(F)c(N2CCN(S(=O)(=O)c3ccccc3)CC2)cc1C
inactive: growth inhibition [1] -7.04% | growth inhibition [2] -27.6% | viability increase [3] 1.53% | viability [4] 90.3% | viability [5] 88.5% | inhibition [6] 3.01% | RAM network inhibition [7] 3.18%

O=C(CN1CCOc2ccccc21)N1CCN(c2cccc(Cl)c2)CC1
inactive: growth inhibition [1] 6% | growth inhibition [2] 18.6% | viability increase [3] -4.17% | viability [4] 84.1% | viability [5] 84.4% | inhibition [6] 2.77% | RAM network inhibition [7] 4.14%

O=C1CCC(=O)N1c1ccc(CSc2nnnn2C2CCCCC2)cc1
inactive: growth inhibition [1] -0.7% | growth inhibition [2] 4.66% | viability increase [3] 0.3% | viability [4] 103% | viability [5] 97.6% | inhibition [6] -0.145% | RAM network inhibition [7] 1.92%

O=C(NCC1COc2ccccc2O1)C1CCCN(S(=O)(=O)c2cccc3cccnc23)C1 (stereo unspecified)
inactive: growth inhibition [1] -2.58% | growth inhibition [2] -19.5% | viability increase [3] 0.43% | viability [4] 71.8% | viability [5] 72.9% | inhibition [6] 2.7% | RAM network inhibition [7] 3.24%

O=C(NCc1ccc(Cl)cc1)C1CCCN(S(=O)(=O)c2cnc[nH]2)C1 (stereo unspecified)
inactive: growth inhibition [1] 1.47% | growth inhibition [2] -8.94% | viability increase [3] 1.36% | viability [4] 106% | viability [5] 92.4% | inhibition [6] 2.04% | RAM network inhibition [7] 1.09%

CCOC(=O)N1CCN(CC(=O)Nc2ccc(C)cc2)CC1
inactive: growth inhibition [1] -4.43% | growth inhibition [2] 4.79% | viability increase [3] -3.03% | viability [4] 98.3% | viability [5] 100% | inhibition [6] 1.11% | RAM network inhibition [7] -0.15%

O=C(c1ccccc1S(=O)(=O)NCc1ccccc1)N1CCCCC1
inactive: growth inhibition [1] -1.57% | growth inhibition [2] -5.03% | viability increase [3] -2.89% | viability [4] 98.6% | viability [5] 91% | inhibition [6] 1.01% | RAM network inhibition [7] 1.68%

COc1ccc(Cl)cc1S(=O)(=O)n1ccnc1C(C)C
inactive: growth inhibition [1] -8.68% | growth inhibition [2] -13% | viability increase [3] -2.46% | viability [4] 102% | viability [5] 93.3% | inhibition [6] 1.74% | RAM network inhibition [7] 2.15%

COc1ccccc1C(=O)NC(C)c1nc2ccccc2[nH]1 (stereo unspecified)
inactive: growth inhibition [1] -3.51% | growth inhibition [2] -5.35% | viability increase [3] 2.18% | viability [4] 99% | viability [5] 93% | inhibition [6] 3.37% | RAM network inhibition [7] 1.06%

CC(NC(=O)C1CCC(=O)N1Cc1ccc(F)cc1)c1ccc2c(c1)OCCO2 (stereo unspecified)
inactive: growth inhibition [1] -1.08% | growth inhibition [2] -4.75% | viability increase [3] -1.94% | viability [4] 96.4% | viability [5] 94.9% | inhibition [6] 0.975% | RAM network inhibition [7] 4.36%

Nc1cc(N)nc(SCCOc2ccccc2)n1
inactive: growth inhibition [1] -4.79% | growth inhibition [2] -0.825% | viability increase [3] 0.93% | viability [4] 106% | viability [5] 106% | inhibition [6] 2.26% | RAM network inhibition [7] 2.17%

O=C(Nc1ccc(F)cc1)C1CCC(N2C(=O)c3ccccc3C2=O)CC1 (stereo unspecified)
inactive: growth inhibition [1] -11.6% | growth inhibition [2] -20.7% | viability increase [3] -7.05% | viability [4] 86.3% | viability [5] 96.1% | inhibition [6] 1.48% | RAM network inhibition [7] 12.4%

Cc1ccc(C)c(Cn2c(CN(C)Cc3ccccc3)nc3c2c(=O)n(C)c(=O)n3C)c1
inactive: growth inhibition [1] -0.27% | growth inhibition [2] -21.5% | viability increase [3] -6.57% | viability [4] 71.7% | viability [5] 61.5% | inhibition [6] 2.2% | RAM network inhibition [7] 2.51%

CCCn1nc2ccccc2c1P(=N)(N1CCOCC1)N1CCOCC1
inactive: growth inhibition [1] -7.87% | growth inhibition [2] -23.5% | viability increase [3] -2% | viability [4] 96% | viability [5] 96.8% | inhibition [6] 2.04% | RAM network inhibition [7] 1.45%

CCOc1ccc(C2N(c3ccc(F)cc3)C(=O)C3CCCN32)cc1 (stereo unspecified)
inactive: growth inhibition [1] -6.9% | growth inhibition [2] -2.44% | viability increase [3] -0.91% | viability [4] 94.3% | viability [5] 91.2% | inhibition [6] 2.38% | RAM network inhibition [7] 4.43%

Source: PubChem BioAssay
